According to ChEMBL document CHEMBL3779819, “Design, synthesis and biological evaluation of LBM-A5 derivatives as potent P-glycoprotein-mediated multidrug resistance inhibitors” (Bioorg Med Chem, 2016):
Structures can show the parent of a compound that is named as a salt.

Tests used:
Assay type in all cases: cell-based
[1] = test system: K562; experiment: Cytotoxicity against human K562 cells assessed as cell viability after 48 hrs by MTT assay; details: K562, 48 h
How it was run: (§1)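 K562 and ADM-resistant, P-gp-overexpressing K562/A02 cells seeded at 1~2×10^4 per well, grown 24 h, then given graded compound doses in medium. Exposure 48 h, 37 °C, 5% CO2. MTT added for a further 4 h, absorbance read at 570 nm. IC50 taken from dose–response curves. Each experiment run three times.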

[2] = Cytotoxicity against human K562/A02 cells assessed as cell viability after 48 hrs by MTT assay; details: K562/A02, 48 h; how it was run: as §1
[3] = test system: K562/A02; experiment: Reversal of P-gp-mediated resistance to adriamycin in human K562/A02 cells assessed as reduction in adriamycin IC50 at 5 uM after 48 hrs by MTT assay relative to control
How it was run: (§2)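 K562/A02 cells in RPMI 1640 with 10% FBS, seeded and grown 24 h. Cells given a series of ADM concentrations with or without modulator at 5 μM for 48 h at 37 °C. MTT added for 4 h, A570 read. ADM IC50 from dose–response curves. RF = IC50 without modulator / IC50 with modulator. Triplicates, three independent repeats.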

[4] = (§3) Reversal of P-gp-mediated resistance to adriamycin in human K562/A02 cells assessed as reduction in adriamycin IC50 after 48 hrs by MTT assay; details: K562/A02, 48 h; how it was run: as §2
[5] = test system: K562/A02; experiment: as §3; how it was run: as §2
[6] = test system: K562/A02; experiment: Reversal of P-gp-mediated resistance to adriamycin in human K562/A02 cells assessed as reduction in adriamycin IC50 at 0.156 uM after 48 hrs by MTT assay relative to control
How it was run: (§4)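 K562/A02 cells in RPMI 1640 with 10% FBS, grown 24 h. Cells exposed 48 h at 37 °C to graded ADM concentrations, with or without modulator at 0.078–2.5 μM. MTT added for 4 h, A570 read. Reversal fold = ADM IC50 without modulator / ADM IC50 with modulator. Three independent experiments, mean±SEM.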

[7] = test system: K562/A02; experiment: Reversal of P-gp-mediated resistance to adriamycin in human K562/A02 cells assessed as reduction in adriamycin IC50 at 0.31 uM after 48 hrs by MTT assay relative to control; how it was run: as §4
[8] = test system: K562/A02; experiment: Reversal of P-gp-mediated resistance to adriamycin in human K562/A02 cells assessed as reduction in adriamycin IC50 at 0.625 uM after 48 hrs by MTT assay relative to control; how it was run: as §4
[9] = test system: K562/A02; experiment: Reversal of P-gp-mediated resistance to adriamycin in human K562/A02 cells assessed as reduction in adriamycin IC50 at 2.5 uM after 48 hrs by MTT assay relative to control; how it was run: as §4
[10] = test system: K562/A02; experiment: Reversal of P-gp-mediated resistance to adriamycin in human K562/A02 cells assessed as reduction in adriamycin IC50 at 1.25 uM after 48 hrs by MTT assay relative to control; how it was run: as §4
[11] = test system: K562/A02; experiment: Reversal of P-gp-mediated resistance to adriamycin in human K562/A02 cells assessed as reduction in adriamycin IC50 at 0.078 uM after 48 hrs by MTT assay relative to control; how it was run: as §4
[12] = test system: K562/A02; experiment: Potency index, ratio of verapamil to compound for inhibition of P-gp-mediated adriamycin efflux in human K562/A02 cells assessed as intracellular adriamycin accumulation at 5 uM
[13] = test system: K562/A02; experiment: Inhibition of P-gp-mediated adriamycin efflux in human K562/A02 cells assessed as intracellular adriamycin accumulation at 5 uM preincubated for 60 mins followed by adriamycin addition measured after 90 mins by flow cytometry
How it was run: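 K562/A02 cells (ADM-induced, P-gp-overexpressing) seeded at 1.5×10^5/well; modulator or 0.1% DMSO vehicle pre-incubated 60 min, then 20 μM ADM added for 90 min; cells washed three times with PBS at 4°C; retained intracellular ADM read as mean fluorescence intensity by flow cytometry; means±SD of two independent experiments.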

[14] = test system: K562/A02; experiment: Inhibition of P-gp-mediated adriamycin efflux in human K562/A02 cells assessed as increase in intracellular accumulation of adriamycin preincubated for 60 mins followed by adriamycin addition measured after 90 mins by flow cytometry
How it was run: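 K562/A02 cells seeded at 1.5×10^5 per well. Modulator (0.5, 2.5 or 5 μM) or 0.1% DMSO vehicle pre-incubated 60 min. ADM 20 μM then added for 90 min. Cells washed three times in PBS at 4 °C. Retained ADM read as mean fluorescence intensity by flow cytometry. Means±SD of two independent experiments.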

Compound | IC50 [1] | IC50 [2] | fold change (FC) [3] | further results
CCc1ccc(OCc2cn(CCN3CCc4cc(OC)c(OC)cc4C3)nn2)cc1 | > 100 µM | > 100 µM | 6.1 | –
COc1cc2c(cc1OC)CN(CCn1cc(COc3ccc([N+](=O)[O-])cc3)nn1)CC2 | > 100 µM | > 100 µM | 3.1 | –
COc1cc2c(cc1OC)CN(CCc1ccc(-n3cc(COc4ccc(C(C)(C)C)cc4)nn3)cc1)CC2 | 21.1 µM | > 100 µM | 9.3 | –
COc1cc2c(cc1OC)CN(CCc1ccc(-n3cc(COc4ccc([N+](=O)[O-])cc4)nn3)cc1)CC2 | 49.2 µM | > 100 µM | 5.4 | –
COc1cc2c(cc1OC)CN(CCn1cc(COc3ccccc3C(C)(C)C)nn1)CC2 | > 100 µM | > 100 µM | 9.6 | –
COc1cc2c(cc1OC)CN(CCn1cc(COc3ccc(C)cc3C)nn1)CC2 | > 100 µM | > 100 µM | 4.6 | –
COc1cc2c(cc1OC)CN(CCn1cc(COc3ccc4ccccc4c3)nn1)CC2 | > 100 µM | > 100 µM | 3.6 | –
COc1cc2c(cc1OC)CN(CCc1ccc(-n3cc(COc4cccc5cccnc45)nn3)cc1)CC2 | 28 µM | > 100 µM | 10 | –
COc1cc2c(cc1OC)CN(CCc1ccc(-n3cc(COc4ccc5ccccc5c4)nn3)cc1)CC2 | > 100 µM | > 100 µM | 8.5 | –
COc1cc2c(cc1OC)CN(CCc1ccc(-n3cc(COc4ccccc4)nn3)cc1)CC2 | > 100 µM | > 100 µM | 31.4 | EC50 [4]: 0.193 µM; Activity [5]: Dose-dependent effect; fold change (FC) [6]: 2.2; fold change (FC) [7]: 7.2; fold change (FC) [8]: 11.3; fold change (FC) [9]: 20.3; fold change (FC) [10]: 16.9; fold change (FC) [11]: 1.6; Ratio [12]: 1.5; Flu intensity [13]: 1280; inhibition [14]: Dose-dependent effect
COc1cc2c(cc1OC)CN(CCn1cc(COc3ccc(F)cc3)nn1)CC2 | > 100 µM | > 100 µM | 2.7 | –
COc1cc2c(cc1OC)CN(CCc1ccc(-n3cc(COc4cccc5ccccc45)nn3)cc1)CC2 | > 100 µM | > 100 µM | 21 | –
COc1ccc(CCN(C)CCCC(C#N)(c2ccc(OC)c(OC)c2)C(C)C)cc1OC (stereo unspecified) | 65.3 µM | – | – | –
COc1ccc(C(=O)Nc2ccccc2C(=O)Nc2ccc(CCN3CCc4cc(OC)c(OC)cc4C3)cc2)cc1OC | 19.6 µM | 50.1 µM | 30.4 | –
COc1cc2c(cc1OC)CN(CCn1cc(COc3ccc(C(C)(C)C)cc3)nn1)CC2 | > 100 µM | > 100 µM | 20.4 | –
COc1cccc2c1C(=O)c1c(O)c3c(c(O)c1C2=O)C[C@@](O)(C(=O)CO)C[C@@H]3O[C@H]1C[C@H](N)[C@H](O)[C@H](C)O1 [DOXORUBICIN HYDROCHLORIDE] | 6.23 µM | 38 µM | – | –
COc1cc2c(cc1OC)CN(CCc1ccc(-n3cc(COc4ccc(C(C)C)cc4)nn3)cc1)CC2 | > 100 µM | > 100 µM | 9.2 | –
COc1ccc(OCc2cn(CCN3CCc4cc(OC)c(OC)cc4C3)nn2)cc1 | > 100 µM | > 100 µM | 3.4 | –
COc1cc2c(cc1OC)CN(CCn1cc(COc3ccccc3OC)nn1)CC2 | > 100 µM | > 100 µM | 4.1 | –
COc1cc2c(cc1OC)CN(CCn1cc(COc3ccc(C(C)C)cc3)nn1)CC2 | > 100 µM | > 100 µM | 7.7 | –
COc1cc2c(cc1OC)CN(CCn1cc(COc3ccc(C)c(C)c3)nn1)CC2 | > 100 µM | > 100 µM | 9.1 | –
COc1cc2c(cc1OC)CN(CCn1cc(COc3cccc4ccccc34)nn1)CC2 | > 100 µM | > 100 µM | 5.7 | –
COc1cc2c(cc1OC)CN(CCn1cc(COc3ccc(C)cc3)nn1)CC2 | > 100 µM | > 100 µM | 6.2 | –
COc1cc2c(cc1OC)CN(CCc1ccc(-n3cc(COc4ccccc4NC(=O)c4ccccc4)nn3)cc1)CC2 | > 100 µM | > 100 µM | 23 | EC50 [4]: 0.484 µM
COc1cc2c(cc1OC)CN(CCc1ccc(-n3cc(COc4ccc(C)cc4)nn3)cc1)CC2 | > 100 µM | > 100 µM | 5.8 | –
COc1ccc(OCc2cn(-c3ccc(CCN4CCc5cc(OC)c(OC)cc5C4)cc3)nn2)cc1 | > 100 µM | > 100 µM | 3.5 | –
CCc1ccc(OCc2cn(-c3ccc(CCN4CCc5cc(OC)c(OC)cc5C4)cc3)nn2)cc1 | > 100 µM | > 100 µM | 9.1 | –
COc1cc2c(cc1OC)CN(CCc1ccc(-n3cc(COc4ccccc4[N+](=O)[O-])nn3)cc1)CC2 | 48.8 µM | > 100 µM | 7.4 | –
COc1cc2c(cc1OC)CN(CCc1ccc(-n3cc(COc4ccc(OC(F)(F)F)cc4)nn3)cc1)CC2 | 37.4 µM | > 100 µM | 5.9 | –
